According to ChEMBL document CHEMBL4765283, “Design, synthesis, in vitro and in silico studies of novel 4-oxoquinoline ribonucleoside derivatives as HIV-1 reverse transcriptase inhibitors” (Eur J Med Chem, 2020):

What was measured:
[1] = Inhibition of recombinant HIV1 HXB2 reverse transcriptase RDDP activity assessed as reduction in biotin/digoxin-dU incorporation into polirA-oligodU template primer measured after 30 mins by ELISA; design: species or system HIV-1 M:B_HXB2R
How it was run: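 Purified recombinant HIV-1 RT (HXB2 clone), 3 U, incubated with compounds over a concentration range and poly(rA)-oligo(dU). Biotin- and digoxin-labelled dU (equimolar) incorporated at 37 °C for 30 min, stopped with 0.5 M EDTA. Product captured on streptavidin-coated plates and detected with peroxidase-tagged anti-digoxin antibody. Absorbance read at 570 nm against 690 nm reference. IC50 from linear regression of dose-response curves.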

[2] = Cytotoxicity against human PBMC assessed as reduction in cell viability after 72 hrs by XTT assay; format: tissue-based
How it was run: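 Primary human PBMCs, 2×10^4 cells/well, exposed to compounds at several concentrations for 72 h. XTT (5 mg/mL) with 0.01 % PMS in DMEM then added for 4 h at 37 °C. Absorbance read at 492 and 620 nm. CC50 obtained by linear regression of dose-response curves.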

[3] = Protection index, ratio of azidothymidine CC50 to test compound CC50 for human PBMC; format: ADME, tissue-based; details: read-out: PI
[4] = system: HIV1 HXB2 reverse transcriptase RDDP activity; experiment: Selectivity index, ratio of CC50 for human PBMC to IC50 for inhibition of recombinant HIV1 HXB2 reverse transcriptase RDDP activity; format: toxicity; details: read-out: Ratio CC50/IC50

SMILES | IC50 [1] [µM] | CC50 at 72 h [2] [µM] | selectivity ratio [3] | selectivity ratio [4]
O=C(NCc1ccc(Cl)cc1)c1cn([C@@H]2O[C@H](CO)[C@@H](O)[C@H]2O)c2ccc(F)cc2c1=O | 3.9 | > 1000 | > 10 | 
O=C(OC[C@H]1O[C@@H](n2cc(C(=O)NC3CCCCC3)c(=O)c3cc(Cl)ccc32)[C@H](OC(=O)c2ccccc2)[C@@H]1OC(=O)c1ccccc1)c1ccccc1 | 8.6 | > 1000 | > 10 | 
O=C(OC[C@H]1O[C@@H](n2cc(C(=O)Nc3ccccc3)c(=O)c3cc(Cl)ccc32)[C@H](OC(=O)c2ccccc2)[C@@H]1OC(=O)c1ccccc1)c1ccccc1 | 19.5 | > 1000 | > 10 | 
O=C(OC[C@H]1O[C@@H](n2cc(C(=O)NCc3ccc(Cl)cc3)c(=O)c3cc(F)ccc32)[C@H](OC(=O)c2ccccc2)[C@@H]1OC(=O)c1ccccc1)c1ccccc1 | 2.8 | > 1000 | > 10 | 
Cc1cn([C@H]2C[C@H](N=[N+]=[N-])[C@@H](CO)O2)c(=O)[nH]c1=O [ZIDOVUDINE] | 0.05 | 126 |  | 
O=C(NCc1ccc(Cl)cc1)c1cn([C@@H]2O[C@H](CO)[C@@H](O)[C@H]2O)c2ccccc2c1=O | 29.2 | > 1000 | > 10 | 
O=C(OC[C@H]1O[C@@H](n2cc(C(=O)NCc3ccc(Cl)cc3)c(=O)c3ccccc32)[C@H](OC(=O)c2ccccc2)[C@@H]1OC(=O)c1ccccc1)c1ccccc1 | 1.4 | 1490 | > 10 | 998
Cc1ccc2c(c1)c(=O)c(C(=O)NCc1ccc(Cl)cc1)cn2[C@@H]1O[C@H](CO)[C@@H](O)[C@H]1O | 4.3 | > 1000 | > 10 | 
O=C(NCc1ccc(Cl)cc1)c1cn([C@@H]2O[C@H](CO)[C@@H](O)[C@H]2O)c2ccc(C(F)(F)F)cc2c1=O | 3.9 | > 1000 | > 10 | 
O=C(OC[C@H]1O[C@@H](n2cc(C(=O)NCc3ccc(Cl)cc3)c(=O)c3cc(C(F)(F)F)ccc32)[C@H](OC(=O)c2ccccc2)[C@@H]1OC(=O)c1ccccc1)c1ccccc1 | 2.9 | > 1000 | > 10 | 
O=C(NCc1ccc(Cl)cc1)c1cn([C@@H]2O[C@H](CO)[C@@H](O)[C@H]2O)c2ccc(Cl)cc2c1=O | 18.4 | > 1000 | > 10 | 
O=C(NC1CCCCC1)c1cn([C@@H]2O[C@H](CO)[C@@H](O)[C@H]2O)c2ccc(Cl)cc2c1=O | 22.4 | > 1000 | > 10 | 
O=C(OC[C@H]1O[C@@H](n2cc(C(=O)NCc3ccc(Cl)cc3)c(=O)c3cc(Cl)ccc32)[C@H](OC(=O)c2ccccc2)[C@@H]1OC(=O)c1ccccc1)c1ccccc1 | 8.8 | > 1000 | > 10 | 
Cc1ccc2c(c1)c(=O)c(C(=O)NCc1ccc(Cl)cc1)cn2[C@@H]1O[C@H](COC(=O)c2ccccc2)[C@@H](OC(=O)c2ccccc2)[C@H]1OC(=O)c1ccccc1 | 1.6 | 1390 | > 10 | 830
COc1ccc(NC(=O)c2cn([C@@H]3O[C@H](COC(=O)c4ccccc4)[C@@H](OC(=O)c4ccccc4)[C@H]3OC(=O)c3ccccc3)c3ccc(Cl)cc3c2=O)cc1 | 6.8 | > 1000 | > 10 | 

The next lines start with results.

IC50 [1] [µM] | SMILES | CC50 at 72 h [2] [µM] | selectivity ratio [3] | selectivity ratio [4]
5.8 | O=C(Nc1ccc(F)cc1)c1cn([C@@H]2O[C@H](CO)[C@@H](O)[C@H]2O)c2ccc(Cl)cc2c1=O | > 1000 | > 10 | 
7.3 | O=C(OC[C@H]1O[C@@H](n2cc(C(=O)Nc3ccc(F)cc3)c(=O)c3cc(Cl)ccc32)[C@H](OC(=O)c2ccccc2)[C@@H]1OC(=O)c1ccccc1)c1ccccc1 | > 1000 | > 10 | 
9.9 | O=C(OC[C@H]1O[C@@H](n2cc(C(=O)Nc3ccc(Cl)cc3)c(=O)c3cc(Cl)ccc32)[C@H](OC(=O)c2ccccc2)[C@@H]1OC(=O)c1ccccc1)c1ccccc1 | > 1000 | > 10 | 
2.6 | O=C(Nc1ccccc1)c1cn([C@@H]2O[C@H](CO)[C@@H](O)[C@H]2O)c2ccc(Cl)cc2c1=O | > 1000 | > 10 | 
16.6 | Cc1ccc(NC(=O)c2cn([C@@H]3O[C@H](COC(=O)c4ccccc4)[C@@H](OC(=O)c4ccccc4)[C@H]3OC(=O)c3ccccc3)c3ccc(Cl)cc3c2=O)cc1 | > 1000 | > 10 | 
3.4 | COc1ccc(NC(=O)c2cn([C@@H]3O[C@H](CO)[C@@H](O)[C@H]3O)c3ccc(Cl)cc3c2=O)cc1 | > 1000 | > 10 | 
8 | O=C(Nc1ccc(Cl)cc1)c1cn([C@@H]2O[C@H](CO)[C@@H](O)[C@H]2O)c2ccc(Cl)cc2c1=O | > 1000 | > 10 | 
